Results: ChEMBL document CHEMBL4014313, “Probing Molecular Interactions between Human Carbonic Anhydrases (hCAs) and a Novel Class of Benzenesulfonamides” (J Med Chem, 2017)

Experiments:
Carbonic anhydrase 9 = Carbonic anhydrase 9 (Homo sapiens, UniProt Q16790); assay: Inhibition of human carbonic anhydrase 9 incubated for 15 mins prior to testing by stopped flow CO2 hydration assay
In short: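 Recombinant hCA isoform; stopped-flow CO2 hydration monitored by phenol red (0.2 mM) absorbance at 557 nm, 10−20 mM Hepes pH 7.5 or Tris pH 8.3, 20 mM Na2SO4 or NaClO4 for ionic strength; initial rates over 10−100 s, CO2 1.7 to 17 mM; inhibitor dilutions in water down to 0.01 nM, preincubated with enzyme 15 min at room temperature; uncatalyzed rate subtracted; Ki by nonlinear least squares, mean of at least three determinations.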

Carbonic anhydrase 12 = Carbonic anhydrase 12 (Homo sapiens, UniProt O43570); assay: Inhibition of human carbonic anhydrase 12 incubated for 15 mins prior to testing by stopped flow CO2 hydration assay
Chain of Carbonic anhydrase 12 (O43570 whole entry): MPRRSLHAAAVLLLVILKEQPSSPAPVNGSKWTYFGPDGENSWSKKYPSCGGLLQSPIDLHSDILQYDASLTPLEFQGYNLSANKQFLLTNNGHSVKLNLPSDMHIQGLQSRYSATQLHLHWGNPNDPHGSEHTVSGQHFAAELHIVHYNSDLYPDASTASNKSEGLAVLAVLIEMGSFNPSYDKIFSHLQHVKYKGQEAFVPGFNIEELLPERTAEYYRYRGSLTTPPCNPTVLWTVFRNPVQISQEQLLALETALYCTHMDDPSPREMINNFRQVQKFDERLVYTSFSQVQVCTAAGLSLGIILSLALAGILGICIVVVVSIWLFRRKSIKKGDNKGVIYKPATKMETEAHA

Ki (Carbonic anhydrase 9) [nM]	Ki (Carbonic anhydrase 12) [nM]	Structure (SMILES)
5	–	COc1cc2c(cc1OC)C(c1ccccc1)N(C(=O)c1ccc(S(N)(=O)=O)cc1)CC2 (single isomer, unassigned; enantiomer 1)
58.7	–	COc1ccc2c(c1)CCN(C(=O)c1ccc(S(N)(=O)=O)cc1)C2c1ccccc1 (single isomer, unassigned; enantiomer 2)
32.7	–	NS(=O)(=O)c1ccc(C(=O)N2CCc3cc(O)c(O)cc3[C@H]2c2ccccc2)cc1
39.8	–	NS(=O)(=O)c1ccc(C(=O)N2CCc3cc(O)ccc3C2c2ccccc2)cc1 (single isomer, unassigned; enantiomer 2)
50.6	–	NS(=O)(=O)c1ccc(C(=O)N2CCc3cc(O)ccc3C2c2ccccc2)cc1 (racemic)
9.1	–	COc1cc2c(cc1OC)C(c1ccc(F)cc1)N(C(=O)c1ccc(S(N)(=O)=O)cc1)CC2 (racemic)
9	7.6	NS(=O)(=O)c1ccc(C(=O)N2CCc3cc(O)c(O)cc3C2c2ccc(Cl)cc2)cc1 (racemic)
39.2	–	NS(=O)(=O)c1ccc(C(=O)N2CCc3cc(O)c(O)cc3[C@@H]2c2ccccc2)cc1
81.5	–	NS(=O)(=O)c1ccc(C(=O)N2CCc3cc(O)c(O)cc3C2c2ccc(Br)cc2)cc1 (racemic)
39.2	–	COc1ccc2c(c1)CCN(C(=O)c1ccc(S(N)(=O)=O)cc1)C2c1ccccc1 (racemic)
8.2	–	NS(=O)(=O)c1ccc(C(=O)N2CCc3cc(O)c(O)cc3C2c2ccc(F)cc2)cc1 (racemic)
91.4	–	COc1cc2c(cc1OC)C(c1ccc(Cl)cc1)N(C(=O)c1ccc(S(N)(=O)=O)cc1)CC2 (racemic)
25.3	–	COc1ccc2c(c1)CCN(C(=O)c1ccc(S(N)(=O)=O)cc1)C2c1ccccc1 (single isomer, unassigned; enantiomer 1)
90.9	–	COc1cc2c(cc1OC)C(c1ccc(Br)cc1)N(C(=O)c1ccc(S(N)(=O)=O)cc1)CC2 (racemic)
44.5	–	CCCOc1ccc2c(c1)CCN(C(=O)c1ccc(S(N)(=O)=O)cc1)C2c1ccccc1 (racemic)
36.9	–	NS(=O)(=O)c1ccc(C(=O)N2CCc3cc(O)c(O)cc3C2c2ccccc2)cc1 (racemic)
73.2	–	NS(=O)(=O)c1ccc(C(=O)N2CCc3cc(O)ccc3C2c2ccccc2)cc1 (single isomer, unassigned; Enantiomer-1)
4.9	–	COc1cc2c(cc1OC)C(c1ccccc1)N(C(=O)c1ccc(S(N)(=O)=O)cc1)CC2 (racemic)
4.8	–	COc1cc2c(cc1OC)C(c1ccccc1)N(C(=O)c1ccc(S(N)(=O)=O)cc1)CC2 (single isomer, unassigned; enantiomer 2)
